Test [1] deals with human chronic myelogenous K562 leukemia cells. As to the kind of experiment: Cell proliferation analysis, K562 cells. The class given is cell-based. To be noted: for IC50: Homo sapiens, K562, 24 h, read-out: IC50 K562. In a few lines:
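K562 cells grown in RPMI 1640 with 10% FCS, 2 mM L-glutamine, […] and penicillin/streptomycin at 37°C, 5% CO2. DMSO stocks (1 mg/mL) diluted in medium. Cells (1×10^4/well) exposed to increasing concentrations for 24 h at 37°C, then counted electronically. IC50 is 50% growth inhibition vs untreated controls. Duplicate cultures per concentration, repeated experiments, mean ± SE.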

In test [2] the test system is murine lymphocytic L1210 leukemia cells. Nature of the test: Cell proliferation analysis, L1210 cells. To be noted: Mus musculus, L1210, 24 h, read-out: IC50 L1210. The class given is cell-based. In a few lines: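 Murine L1210 cells maintained at 1×10^6 cells/mL in RPMI 1640 with 10% FCS, 2 mM L-glutamine, […] and penicillin/streptomycin (37 °C, 5% CO2). DMSO stocks (1 mg/mL) diluted in medium. 1×10^4 cells/well exposed to increasing concentrations for 24 h at 37 °C; cell number/mL counted on a Coulter counter. IC50 relative to untreated controls, duplicate cultures per concentration, mean ± SE of ≥3 independent experiments.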

Where only a bound is given, the exact number is not on record here.

Usually IC50 stands for the midpoint of a concentration-inhibition curve. In the case of `COc1cc(C(=O)c2oc3ccccc3c2NC(C)=O)cc(OC)c1OC` [Compound 3a, N-[2-(3,4,5-Trimethoxybenzoyl)-1-benzofuran-3-yl]acetamide], in test [1], the IC50 is more than 100000 nM.
For `COc1cc(C(=O)c2sc3c(C)cccc3c2NC(=O)CBr)cc(OC)c1OC` [Compound 3aa, 2-Bromo-N-[7-methyl-2-(3,4,5-trimethoxybenzoyl)-1-benzothien-3-yl]acetamide], the IC50 in test [1] was found to be 490 ± 80 nM.
On the same count and under the same terms, next, `COc1cc(C(=O)c2sc3c(C)cccc3c2NC(=O)CI)cc(OC)c1OC` [Compound 3ab, 2-Iodo-N-[7-methyl-2-(3,4,5-trimethoxybenzoyl)-1-benzothien-3-yl]acetamide]: 550 ± 10 nM; `COc1cc(C(=O)c2oc3ccccc3c2NC(=O)CCl)cc(OC)c1OC` [Compound 3b, 2-Chloro-N-[2-(3,4,5-trimethoxybenzoyl)-1-benzofuran-3-yl]acetamide]: 45800 ± 1500 nM.
As to `COc1cc(C(=O)c2oc3ccccc3c2NC(=O)CBr)cc(OC)c1OC` [Compound 3c, 2-Bromo-N-[2-(3,4,5-trimethoxybenzoyl)-1-benzofuran-3-yl]acetamide], the IC50 stood at 12800 ± 510 nM in test [1] and 4560 ± 640 nM in test [2].
`COc1cc(C(=O)c2oc3ccccc3c2NC(=O)CI)cc(OC)c1OC` [Compound 3d, 2-Iodo-N-[2-(3,4,5-trimethoxybenzoyl)-1-benzofuran-3-yl]acetamide]: the 50% inhibitory concentration (IC50) in test [1] was 2210 ± 90 nM. Further, the “fold more potent than the bromine 3c” value in test [1] (antiproliferative activity, K562 and L1210 cells) is 6 fold.
For the compound `COc1ccc2oc(C(=O)c3cc(OC)c(OC)c(OC)c3)c(NC(C)=O)c2c1` [Compound 3e, N-[5-Methoxy-2-(3,4,5-trimethoxybenzoyl)-1-benzofuran-3-yl]acetamide], the IC50 in test [1] was found to be 58100 ± 1300 nM.
Turning to `COc1ccc2oc(C(=O)c3cc(OC)c(OC)c(OC)c3)c(NC(=O)CCl)c2c1` [Compound 3f, 2-Chloro-N-[5-methoxy-2-(3,4,5-trimethoxy-benzoyl)-1-benzofuran-3-yl]acetamide], in test [1], the IC50 came out at 60900 ± 2400 nM.
Still for that read-out and setting: then `COc1ccc2oc(C(=O)c3cc(OC)c(OC)c(OC)c3)c(NC(=O)CBr)c2c1` [Compound 3g, 2-Bromo-N-[5-methoxy-2-(3,4,5-trimethoxybenzoyl)-1-benzofuran-3-yl]acetamide], with 53400 ± 2600 nM.
As for `COc1ccc2oc(C(=O)c3cc(OC)c(OC)c(OC)c3)c(NC(=O)CI)c2c1` [Compound 3h, 2-Iodo-N-[5-methoxy-2-(3,4,5-trimethoxybenzoyl)-1-benzofuran-3-yl]acetamide], the IC50 in test [1] was 49200 ± 1800 nM; in test [2] it was 520 ± 30 nM.
On to `COc1cc(C(=O)c2oc3c(OC)cccc3c2NC(C)=O)cc(OC)c1OC` [Compound 3m, N-[7-Methoxy-2-(3,4,5-trimethoxybenzoyl)-1-benzofuran-3-yl]acetamide], for which the IC50 in test [1] came to 48100 ± 2600 nM.
Take `COc1cc(C(=O)c2oc3c(OC)cccc3c2NC(=O)CCl)cc(OC)c1OC` [Compound 3n, 2-Chloro-N-[7-methoxy-2-(3,4,5-trimethoxybenzoyl)-1-benzofuran-3-yl]acetamide]: in test [1], the IC50 stood at 82700 ± 5600 nM.
On the same count and under the same terms, then `COc1cc(C(=O)c2oc3c(OC)cccc3c2NC(=O)CBr)cc(OC)c1OC` [Compound 3o, 2-Bromo-N-[7-methoxy-2-(3,4,5-trimethoxybenzoyl)-1-benzofuran-3-yl]acetamide], with more than 100000 nM.
As for `COc1cc(C(=O)c2oc3c(OC)cccc3c2NC(=O)CI)cc(OC)c1OC` [Compound 3p, 2-Iodo-N-[7-methoxy-2-(3,4,5-trimethoxybenzoyl)-1-benzofuran-3-yl]acetamide], the IC50 in test [1] was 6960 ± 1120 nM; in test [2] it was 42800 ± 3770 nM.
In the case of `COc1cc(C(=O)c2sc3ccccc3c2NC(C)=O)cc(OC)c1OC` [Compound 3q, N-[2-(3,4,5-Trimethoxybenzoyl)-1-benzothien-3-yl] acetamide], in test [1], the IC50 was 630 ± 40 nM.
Still for that read-out and setting: then `COc1cc(C(=O)c2sc3ccccc3c2NC(=O)CCl)cc(OC)c1OC` [Compound 3r, 2-Chloro-N-[2-(3,4,5-trimethoxybenzoyl)-1-benzothien-3-yl]acetamide], with 600 ± 20 nM.
With `COc1cc(C(=O)c2sc3ccccc3c2NC(=O)CBr)cc(OC)c1OC` [Compound 3s, 2-Bromo-N-[2-(3,4,5-trimethoxybenzoyl)-1-benzothien-3-yl]acetamide], the IC50 in test [1] was 610 ± 40 nM; in test [2], 500 ± 10 nM.
On the same counts, the results for `COc1cc(C(=O)c2sc3ccccc3c2NC(=O)CI)cc(OC)c1OC` [Compound 3t, 2-Iodo-N-[2-(3,4,5-trimethoxybenzoyl)-1-benzothien-3-yl]acetamide] are 760 ± 20 nM and 580 ± 90 nM.
Regarding `COc1cc(C(=O)c2sc3cc(C)ccc3c2NC(C)=O)cc(OC)c1OC` [Compound 3u, N-[6-Methyl-2-(3,4,5-trimethoxybenzoyl)-1-benzothien-3-yl]acetamide], the IC50 in test [1] was 700 ± 10 nM.
The same measure, in the same setting: then `COc1cc(C(=O)c2sc3cc(C)ccc3c2NC(=O)CCl)cc(OC)c1OC` [Compound 3v, 2-Chloro-N-[6-methyl-2-(3,4,5-trimethoxybenzoyl)-1-benzothien-3-yl]acetamide], with 80 nM; and `COc1cc(C(=O)c2sc3cc(C)ccc3c2NC(=O)CBr)cc(OC)c1OC` [Compound 3w, 2-Bromo-N-[6-methyl-2-(3,4,5-trimethoxybenzoyl)-1-benzothien-3-yl]acetamide], with 500 ± 80 nM.
As for `COc1cc(C(=O)c2sc3cc(C)ccc3c2NC(=O)CI)cc(OC)c1OC` [Compound 3x, 2-Iodo-N-[6-methyl-2-(3,4,5-trimethoxybenzoyl)-1-benzothien-3-yl]acetamide], the IC50 in test [1] was 610 ± 10 nM; in test [2], 440 ± 70 nM.
For the compound `COc1cc(C(=O)c2sc3c(C)cccc3c2NC(C)=O)cc(OC)c1OC` [Compound 3y, N-[7-Methyl-2-(3,4,5-trimethoxybenzoyl)-1-benzothien-3-yl]acetamide], the IC50 in test [1] came out at 32 nM.
Turning to `COc1cc(C(=O)c2oc3ccccc3c2NC(=O)CO[N+](=O)[O-])cc(OC)c1OC` [Compound 4a, 2-Oxo-2-{[2-(3,4,5-trimethoxybenzoyl)-1-benzofuran-3-yl]amino}ethyl nitrate], the IC50 in test [1] is 31400 ± 1000 nM.
Consider `COc1cc(C(=O)c2sc3ccccc3c2NC(=O)CO[N+](=O)[O-])cc(OC)c1OC` [Compound 4b, 2-Oxo-2-{[2-(3,4,5-trimethoxybenzoyl)-1-benzothien-3-yl]amino}ethyl nitrate], for which the IC50 in test [1] turned out to be 550 ± 50 nM.
Turning to `C=C(Br)C(=O)Nc1c(C(=O)c2cc(OC)c(OC)c(OC)c2)oc2ccc(OC)cc12` [Compound 5b, 2-Bromo-N-[5-methoxy-2-(3,4,5-trimethoxybenzoyl)-1-benzofuran-3-yl]acrylamide], in test [1], the IC50 is more than 100000 nM.
On the same count and under the same terms, then `C=C(Br)C(=O)Nc1c(C(=O)c2cc(OC)c(OC)c(OC)c2)oc2cc(OC)ccc12` [Compound 5c, 2-Bromo-N-[6-methoxy-2-(3,4,5-trimethoxybenzoyl)-1-benzofuran-3-yl]acrylamide], with 25900 ± 2300 nM.
Still for that read-out and setting: then `C=C(Br)C(=O)Nc1c(C(=O)c2cc(OC)c(OC)c(OC)c2)sc2ccccc12` [Compound 5e, 2-Bromo-N-[2-(3,4,5-trimethoxybenzoyl)-1-benzothien-3-yl]acrylamide], with 580 ± 30 nM; and `C=C(Br)C(=O)Nc1c(C(=O)c2cc(OC)c(OC)c(OC)c2)sc2c(C)cccc12` [Compound 5g, 2-Bromo-N-[7-methyl-2-(3,4,5-trimethoxybenzoyl)-1-benzothien-3-yl]acrylamide], with 490 ± 30 nM.

The record behind these values is PMC2911241 (Letters in drug design & discovery, 2010).
